Assay [1] deals with Staphylococcus aureus. The experiment in a line: Antibacterial activity against methicillin-resistant Staphylococcus aureus 20450 in presence of Ca2+ by broth microdilution method. Type of assay: functional. In short, it runs like this: (§1)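 MIC by broth microdilution following CLSI guidelines, run in medium without added Ca2+ and with Ca2+ ions supplemented (level not given). Reference strains came from the Tarasevich State Research Institution collection of pathogenic microorganisms. Clinical MRSA/MRSE isolates came from the Russia Research Institute for Antibiotics Culture Collection.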
For orientation: Dilution methods test growth across graded concentrations, often in twofold steps.

For assay [2], the system named is Staphylococcus aureus. The assay is described as follows: Antibacterial activity against methicillin-resistant Staphylococcus aureus 71001 by broth microdilution method. Type of assay: functional. Summed up: as §1
In assay [3] the test system is Staphylococcus epidermidis. The assay is described as follows: Ratio of MIC for methicillin-resistant Staphylococcus epidermidis C2001 in absence of Ca2+ to MIC for methicillin-resistant Staphylococcus epidermidis C2001 in presence of Ca2+. Type of assay: functional.
In assay [4] the test system is Staphylococcus aureus. The assay is described as follows: Antibacterial activity against Staphylococcus aureus ATCC 29213 in presence of Ca2+ by broth microdilution method. Format: functional. In short, it runs like this:
as §1

The test system of assay [5] is Staphylococcus epidermidis. The assay is described as follows: Antibacterial activity against methicillin-resistant Staphylococcus epidermidis 004-T1 by broth microdilution method. Type of assay: functional. In short, it runs like this: as §1
Assay [6] deals with Staphylococcus aureus. The assay is described as follows: Antibacterial activity against methicillin-resistant Staphylococcus aureus 88 in presence of Ca2+ by broth microdilution method. Type of assay: functional. In short, it runs like this:
as §1

The test system of assay [7] is Staphylococcus aureus. The assay is described as follows: Antibacterial activity against methicillin-resistant Staphylococcus aureus 88 by broth microdilution method. Type of assay: functional. Summed up:
as §1

Assay [8] concerns Staphylococcus epidermidis. The assay is described as follows: Ratio of MIC for methicillin-resistant Staphylococcus epidermidis 004-T1 in absence of Ca2+ to MIC for methicillin-resistant Staphylococcus epidermidis 004-T1 in presence of Ca2+. Type of assay: functional.
The test system of assay [9] is Staphylococcus epidermidis. The experiment in a line: Antibacterial activity against methicillin-resistant Staphylococcus epidermidis 20459 in presence of Ca2+ by broth microdilution method. Format: functional. In short, it runs like this: as §1
The test system of assay [10] is Staphylococcus aureus. The experiment in a line: Antibacterial activity against methicillin-resistant Staphylococcus aureus 86 by broth microdilution method. Type of assay: functional. In short, it runs like this:
as §1

For assay [11], the system named is Staphylococcus aureus. The experiment in a line: Antibacterial activity against Staphylococcus aureus ATCC 29213 by broth microdilution method. Type of assay: functional. In short, it runs like this: as §1
In another assay the test system is Escherichia coli. The assay is described as follows: Antibacterial activity against Escherichia coli ATCC 25922. Format: functional, organism-based. In short, it runs like this: as §1
Assay [12] has as its system Staphylococcus epidermidis. The assay is described as follows: Antibacterial activity against methicillin-resistant Staphylococcus epidermidis C2001 by broth microdilution method. Type of assay: functional. Summed up:
as §1

Assay [13] relates to Staphylococcus epidermidis. The assay is described as follows: Antibacterial activity against methicillin-resistant Staphylococcus epidermidis 004-T1 in presence of Ca2+ by broth microdilution method. Type of assay: functional. In short, it runs like this: as §1
Assay [14] concerns Staphylococcus aureus. The assay is described as follows: Ratio of MIC for Staphylococcus aureus ATCC 29213 in absence of Ca2+ to MIC for Staphylococcus aureus ATCC 29213 in presence of Ca2+. Type of assay: functional.
In another assay the test system is Aspergillus niger. The experiment in a line: Antifungal activity against Aspergillus niger ATCC 16404. Format: functional, organism-based.
Assay [15] relates to Enterococcus faecalis. The experiment in a line: Antibacterial activity against Enterococcus faecalis ATCC 29212 in presence of Ca2+ by broth microdilution method. Type of assay: functional.
The subject of assay [16] is Staphylococcus aureus. The experiment in a line: Antibacterial activity against methicillin-resistant Staphylococcus aureus 86 in presence of Ca2+ by broth microdilution method. Format: functional. Summed up:
as §1

Assay [17] deals with Staphylococcus aureus. The assay is described as follows: Antibacterial activity against methicillin-resistant Staphylococcus aureus 20450 by broth microdilution method. Type of assay: functional. Summed up:
as §1

Another assay has as its system Candida albicans. The assay is described as follows: Antifungal activity against Candida albicans ATCC 14053. Format: functional, organism-based.
Assay [18] has as its system Staphylococcus epidermidis. The assay is described as follows: Antibacterial activity against methicillin-resistant Staphylococcus epidermidis C2001 in presence of Ca2+ by broth microdilution method. Type of assay: functional. Summed up: as §1
Assay [19] concerns Staphylococcus aureus. The experiment in a line: Antibacterial activity against methicillin-resistant Staphylococcus aureus 71001 in presence of Ca2+ by broth microdilution method. Type of assay: functional. In short, it runs like this: as §1
Assay [20] has as its system Staphylococcus aureus. The experiment in a line: Antibacterial activity against methicillin-resistant Staphylococcus aureus 17 in presence of Ca2+ by broth microdilution method. Format: functional. In short, it runs like this:
as §1

Assay [21] relates to Enterococcus gallinarum. The experiment in a line: Antibacterial activity against Enterococcus gallinarum VP4147 in presence of Ca2+ by broth microdilution method. Format: functional.
Assay [22] deals with Enterococcus faecalis. The experiment in a line: Antibacterial activity against Enterococcus faecalis ATCC 29212 by broth microdilution method. Type of assay: functional. In short, it runs like this:
as §1

Assay [23] deals with Enterococcus gallinarum. The experiment in a line: Antibacterial activity against Enterococcus gallinarum VP4147 by broth microdilution method. Type of assay: functional.
Assay [24] concerns Staphylococcus epidermidis. The assay is described as follows: Antibacterial activity against methicillin-resistant Staphylococcus epidermidis 20459 by broth microdilution method. Type of assay: functional. Summed up:
as §1

The subject of assay [25] is Staphylococcus aureus. The assay is described as follows: Antibacterial activity against methicillin-resistant Staphylococcus aureus 17 by broth microdilution method. Format: functional. In short, it runs like this:
as §1

Assay [26] deals with Enterococcus gallinarum. The assay is described as follows: Ratio of MIC for Enterococcus gallinarum VP4147 in absence of Ca2+ to MIC for Enterococcus gallinarum VP4147 in presence of Ca2+. Type of assay: functional.
The subject of assay [27] is Enterococcus faecalis. The experiment in a line: Ratio of MIC for Enterococcus faecalis ATCC 29212 in absence of Ca2+ to MIC for Enterococcus faecalis ATCC 29212 in presence of Ca2+. Type of assay: functional.

Values after ≈ are worked out from the molar mass of the structure shown. Active and inactive are the calls of the source.

For 3 molecules, MIC, Ratio and Activity results are on record in ChEMBL document CHEMBL4257495, “Crystallomycin revisited after 60 years: aspartocins B and C” (2018).

In the case of `CC(C)CCCCCCC/C=C/CC(=O)N[C@@H](CC(=O)O)C(=O)N[C@@H]1C(=O)N2CCCC[C@@H]2C(=O)N[C@@H]([C@H](C)C(=O)O)C(=O)N[C@@H](CC(=O)O)C(=O)NCC(=O)N[C@@H](CC(=O)O)C(=O)NCC(=O)N[C@H](C(C)N)C(=O)N[C@@H](C(C)C)C(=O)N2CCC[C@H]2C(=O)N[C@@H]1C` (some centres undefined), the minimal inhibitory concentration (MIC) with Staphylococcus aureus [1] came out at 2 µg/mL; in the assay on Staphylococcus aureus [2], 16 µg/mL (≈ 12.3 µM); in the assay with Staphylococcus aureus [4], 4 µg/mL; in assay [5], 32 µg/mL (≈ 24.5 µM); in the assay on Staphylococcus aureus [6] it was 4 µg/mL; in the assay with Staphylococcus aureus [7], 16 µg/mL (≈ 12.3 µM). For the same molecule, the minimum inhibitory concentration (MIC) in assay [9] amounted to 4 µg/mL; against Staphylococcus aureus [10], 16 µg/mL (≈ 12.3 µM); in the assay with Staphylococcus aureus [11], 16 µg/mL (≈ 12.3 µM); in [12], 16 µg/mL (≈ 12.3 µM); in [13], 4 µg/mL; in the assay with Enterococcus faecalis [15] it was 8 µg/mL. The MIC in the assay on Staphylococcus aureus [16] was 4 µg/mL; in the assay with Staphylococcus aureus [17], 16 µg/mL (≈ 12.3 µM); in assay [18], 4 µg/mL; with Staphylococcus aureus [19], 4 µg/mL; in the assay on Staphylococcus aureus [20], 4 µg/mL; in the assay on Enterococcus gallinarum [21] it was 4 to 8 µg/mL. The Ratio (in assay [3]; in assay [8]; in the assay on Staphylococcus aureus [14]) was 2 - 8 each time. For the same molecule, the outcome in the assay with Escherichia coli, in the assay with Aspergillus niger and in the assay on Candida albicans was inactive.
With `CCCCCCCCCC(=O)N[C@@H](Cc1c[nH]c2ccccc12)C(=O)N[C@@H](CC(N)=O)C(=O)N[C@@H](CC(=O)O)C(=O)N[C@@H]1C(=O)NCC(=O)N[C@@H](CCCN)C(=O)N[C@@H](CC(=O)O)C(=O)N[C@H](C)C(=O)N[C@@H](CC(=O)O)C(=O)NCC(=O)N[C@H](CO)C(=O)N[C@@H]([C@H](C)CC(=O)O)C(=O)N[C@@H](CC(=O)c2ccccc2N)C(=O)O[C@@H]1C` [DAPTOMYCIN], the MIC in the assay on Enterococcus faecalis [22] was 4 µg/mL (≈ 2.47 µM); in the assay on Staphylococcus aureus [2], 0.5 to 1 µg/mL (≈ 0.309 to 0.617 µM); in assay [5], 1 µg/mL (≈ 0.617 µM); in the assay on Staphylococcus aureus [7], 0.5 to 1 µg/mL (≈ 0.309 to 0.617 µM); in the assay on Staphylococcus aureus [10], 1 µg/mL (≈ 0.617 µM); against Staphylococcus aureus [11] it was 0.5 µg/mL (≈ 0.309 µM). The minimal inhibitory concentration (MIC) came out at 8 µg/mL (≈ 4.94 µM) against Enterococcus gallinarum [23]; 1 µg/mL (≈ 0.617 µM) in assay [12]; 1 µg/mL (≈ 0.617 µM) in [24]; 1 µg/mL (≈ 0.617 µM) against Staphylococcus aureus [17]; 2 µg/mL (≈ 1.23 µM) against Staphylococcus aureus [25].
Turning to `CCC(C)CCCCCCC/C=C\CC(=O)N[C@@H](CC(=O)O)C(=O)N[C@@H]1C(=O)N2CCCC[C@@H]2C(=O)N[C@@H]([C@H](C)C(=O)O)C(=O)N[C@@H](CC(=O)O)C(=O)NCC(=O)N[C@@H](CC(=O)O)C(=O)NCC(=O)N[C@H](C(C)N)C(=O)N[C@@H](C(C)C)C(=O)N2CCC[C@H]2C(=O)N[C@@H]1C` (some centres undefined), the MIC is 1 to 2 µg/mL with Staphylococcus aureus [1]; 16 µg/mL (≈ 12.1 µM) against Enterococcus faecalis [22]; 8 µg/mL (≈ 6.07 µM) with Staphylococcus aureus [2]; 2 µg/mL in the assay on Staphylococcus aureus [4]; 16 µg/mL (≈ 12.1 µM) in [5]; 2 µg/mL in the assay on Staphylococcus aureus [6]. Moreover, the MIC with Staphylococcus aureus [7] is 8 µg/mL (≈ 6.07 µM); in assay [9] it was 4 µg/mL; with Staphylococcus aureus [10], 8 µg/mL (≈ 6.07 µM); against Staphylococcus aureus [11], 4 to 8 µg/mL (≈ 3.03 to 6.07 µM); against Enterococcus gallinarum [23], 16 µg/mL (≈ 12.1 µM); in [12] it was 4 to 8 µg/mL (≈ 3.03 to 6.07 µM). Further, the MIC in assay [13] was 4 µg/mL; in the assay on Enterococcus faecalis [15] it was 8 µg/mL; in the assay on Staphylococcus aureus [16], 2 µg/mL; against Staphylococcus aureus [17], 8 µg/mL (≈ 6.07 µM); in assay [18], 2 µg/mL; in the assay on Staphylococcus aureus [19] it was 2 µg/mL. The minimum inhibitory concentration (MIC) in the assay with Staphylococcus aureus [25] was 8 µg/mL (≈ 6.07 µM); with Staphylococcus aureus [20], 4 µg/mL; in the assay on Enterococcus gallinarum [21], 4 to 8 µg/mL. For the same molecule, the Ratio (in assay [3]; in [8]; in the assay on Staphylococcus aureus [14]; with Enterococcus gallinarum [26]; in the assay with Enterococcus faecalis [27]) was 2 - 8 each time. Moreover, the outcome in the assay on Escherichia coli, in the assay on Aspergillus niger and with Candida albicans was inactive.

As usually defined, the MIC is the smallest concentration in the dilution series that meets the test's criterion for growth inhibition.
